Data from ChEMBL document CHEMBL1157665, “Novel 4-thiazolidinone derivatives as potential antifungal and antibacterial drugs” (2010).
In brackets after ≈: the same amount, converted by molar mass.

What was measured:
[1] = test system: Trichoderma viride; experiment: Antifungal activity against Trichoderma viride IAM 5061 after 72 hrs by serial sub-cultivation method; format: functional; conditions: IAM 5061, 72 h
Outline: (§1)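 MFC was found by serial sub-cultivation of 2 µl into plates holding 100 µl broth per well, then incubation 72 h at 28 °C. MFC is the lowest concentration with no visible growth, taken as 99.5% killing of the original inoculum. Spore inocula came from malt agar cultures washed with 0.85% saline and 0.1% Tween 80.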

[2] = test system: Aspergillus flavus; experiment: Antifungal activity against Aspergillus flavus ATCC 9643 after 72 hrs by serial sub-cultivation method; format: functional; conditions: ATCC 9643, 72 h; outline: as §1
[3] = test system: Aspergillus fumigatus; experiment: Antifungal activity against Aspergillus fumigatus plant isolate after 72 hrs by serial dilution method
[4] = test system: Staphylococcus aureus; experiment: Antibacterial activity against Staphylococcus aureus ATCC 6538 after 24 hrs; format: functional; conditions: ATCC 6538, 24 h
Outline: (§2)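 Broth microdilution MIC in 96-well plates. Compounds in LB broth with bacterial inoculum of 1.0 × 10^4 cfu per well, from suspensions adjusted with sterile saline to 1.0 × 10⁵ CFU/ml. Incubated 24 h at […] as printed. MIC taken as the lowest concentration with no visible growth under the binocular microscope. OD at 655 nm also read against blank. Streptomycin and ampicillin as positive controls. Duplicate, repeated three times.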

[5] = test system: Bacillus cereus; experiment: Antibacterial activity against Bacillus cereus clinical isolate after 72 hrs by serial sub-cultivation method; format: functional
Outline: (§3)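 MBC was found by serial sub-cultivation of 2 µl from the MIC wells into plates holding 100 µl broth per well, then incubation for 72 h. MBC is the lowest concentration with no visible growth, i.e. 99.5% killing of the original inoculum. Bacterial inoculum was 1.0 × 10^4 cfu per well in LB broth. Duplicate, repeated three times.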

[6] = test system: Aspergillus fumigatus; experiment: Antifungal activity against Aspergillus fumigatus plant isolate after 72 hrs by serial sub-cultivation method
[7] = test system: Aspergillus versicolor; experiment: Antifungal activity against Aspergillus versicolor ATCC 11730 after 72 hrs by serial dilution method; format: functional; conditions: ATCC 11730, 72 h
Outline: (§4)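 Fungi were kept on malt agar at 4 °C and sub-cultured monthly. Spores were washed off the agar with sterile 0.85% saline containing 0.1% Tween 80 (v/v). Modified microdilution in 96-well plates. MIC is the lowest concentration with no visible growth under the binocular microscope. Inoculum checked on malt agar for contamination and validity.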

[8] = test system: Salmonella typhimurium; experiment: Antibacterial activity against Salmonella Typhimurium ATCC 13311 after 72 hrs by serial sub-cultivation method; format: functional, Salmonella enterica subsp. enterica serovar Typhimurium; conditions: Salmonella enterica, ATCC 13311, 72 h; outline: as §3
[9] = test system: Listeria monocytogenes; experiment: Antibacterial activity against Listeria monocytogenes NCTC 7973 after 72 hrs by serial sub-cultivation method; format: functional; conditions: NCTC 7973, 72 h; outline: as §3
[10] = test system: Salmonella typhimurium; experiment: Antibacterial activity against Salmonella Typhimurium ATCC 13311 after 24 hrs; format: functional, Salmonella enterica subsp. enterica serovar Typhimurium; conditions: Salmonella enterica, ATCC 13311, 24 h; outline: as §2
[11] = test system: Trichoderma viride; experiment: Antifungal activity against Trichoderma viride IAM 5061 after 72 hrs by serial dilution method; format: functional; conditions: IAM 5061, 72 h; outline: as §4
[12] = test system: Penicillium ochrochloron; experiment: Antifungal activity against Penicillium ochrochloron ATCC 9112 after 72 hrs by serial sub-cultivation method; format: functional; conditions: ATCC 9112, 72 h; outline: as §1
[13] = test system: Aspergillus niger; experiment: Antifungal activity against Aspergillus niger ATCC 6275 after 72 hrs by serial dilution method; format: functional; conditions: ATCC 6275, 72 h; outline: as §4
[14] = test system: Bacillus cereus; experiment: Antibacterial activity against Bacillus cereus clinical isolate after 24 hrs; format: functional; outline: as §2
[15] = test system: Pseudomonas aeruginosa; experiment: Antibacterial activity against Pseudomonas aeruginosa ATCC 27853 after 24 hrs; format: functional; conditions: ATCC 27853, 24 h; outline: as §2
[16] = test system: Talaromyces funiculosus; experiment: Antifungal activity against Penicillium funiculosum ATCC 36839 after 72 hrs by serial sub-cultivation method; format: functional; conditions: ATCC 36839, 72 h; outline: as §1
[17] = test system: Escherichia coli; experiment: Antibacterial activity against Escherichia coli ATCC 35210 after 24 hrs; format: functional; conditions: ATCC 35210, 24 h; outline: as §2
[18] = test system: Aspergillus flavus; experiment: Antifungal activity against Aspergillus flavus ATCC 9643 after 72 hrs by serial dilution method; format: functional; conditions: ATCC 9643, 72 h; outline: as §4
[19] = test system: Proteus mirabilis; experiment: Antibacterial activity against Proteus mirabilis after 72 hrs by serial sub-cultivation method; format: functional; outline: as §3
[20] = test system: Proteus mirabilis; experiment: Antibacterial activity against Proteus mirabilis after 24 hrs; format: functional; outline: as §2
[21] = test system: Listeria monocytogenes; experiment: Antibacterial activity against Listeria monocytogenes NCTC 7973 after 24 hrs; format: functional; conditions: NCTC 7973, 24 h; outline: as §2
[22] = test system: Fulvia fulva; experiment: Antifungal activity against Fulvia fulva TK 5318 after 72 hrs by serial sub-cultivation method; format: functional; conditions: TK 5318, 72 h; outline: as §1
[23] = test system: Micrococcus flavus; experiment: Antibacterial activity against Micrococcus flavus ATCC 10240 after 24 hrs; format: functional; conditions: ATCC 10240, 24 h; outline: as §2
[24] = test system: Escherichia coli; experiment: Antibacterial activity against Escherichia coli ATCC 35210 after 72 hrs by serial sub-cultivation method; format: functional; conditions: ATCC 35210, 72 h; outline: as §3
[25] = test system: Micrococcus flavus; experiment: Antibacterial activity against Micrococcus flavus ATCC 10240 after 72 hrs by serial sub-cultivation method; format: functional; conditions: ATCC 10240, 72 h; outline: as §3
[26] = test system: Talaromyces funiculosus; experiment: Antifungal activity against Penicillium funiculosum ATCC 36839 after 72 hrs by serial dilution method; format: functional; conditions: ATCC 36839, 72 h; outline: as §4
[27] = test system: Aspergillus niger; experiment: Antifungal activity against Aspergillus niger ATCC 6275 after 72 hrs by serial sub-cultivation method; format: functional; conditions: ATCC 6275, 72 h; outline: as §1
[28] = test system: Pseudomonas aeruginosa; experiment: Antibacterial activity against Pseudomonas aeruginosa ATCC 27853 after 72 hrs by serial sub-cultivation method; format: functional; conditions: ATCC 27853, 72 h; outline: as §3
[29] = test system: Aspergillus versicolor; experiment: Antifungal activity against Aspergillus versicolor ATCC 11730 after 72 hrs by serial sub-cultivation method; format: functional; conditions: ATCC 11730, 72 h; outline: as §1
[30] = test system: Fulvia fulva; experiment: Antifungal activity against Fulvia fulva TK 5318 after 72 hrs by serial dilution method; format: functional; conditions: TK 5318, 72 h; outline: as §4
[31] = test system: Penicillium ochrochloron; experiment: Antifungal activity against Penicillium ochrochloron ATCC 9112 after 72 hrs by serial dilution method; format: functional; conditions: ATCC 9112, 72 h; outline: as §4
[32] = test system: Staphylococcus aureus; experiment: Antibacterial activity against Staphylococcus aureus ATCC 6538 after 72 hrs by serial sub-cultivation method; format: functional; conditions: ATCC 6538, 72 h; outline: as §3

Row | MIC [4] [µM] | MIC [7] [µM] | MIC [10] [µM] | MIC [11] [µM] | MIC [13] [µM] | MIC [14] [µM] | MIC [15] [µM] | MIC [17] [µM] | MIC [18] [µM] | MIC [20] [µM] | SMILES | MFC [1] [µM] | MFC [2] [µM] | MIC [3] [µM] | MBC [5] [µM] | MFC [6] [µM] | MBC [8] [µM] | MBC [9] [µM] | MFC [12] [µM] | MFC [16] [µM] | MBC [19] [µM] | other results
1 | 21.9 (≈ 9.99 µg/mL) | 16.4 (≈ 7.48 µg/mL) | 21.9 (≈ 9.99 µg/mL) | 11 (≈ 5.02 µg/mL) | 11 (≈ 5.02 µg/mL) | 16.4 (≈ 7.48 µg/mL) | 21.9 (≈ 9.99 µg/mL) | 21.9 (≈ 9.99 µg/mL) | 11 (≈ 5.02 µg/mL) | 43.8 (≈ 20 µg/mL) | O=C1N/C(=N/c2nc(C34CC5CC(CC(C5)C3)C4)cs2)S/C1=C\c1ccc(Cl)cc1 | 16.4 (≈ 7.48 µg/mL) | 21.9 (≈ 9.99 µg/mL) | 11 (≈ 5.02 µg/mL) | 21.9 (≈ 9.99 µg/mL) | 21.9 (≈ 9.99 µg/mL) | 43.8 (≈ 20 µg/mL) | 43.8 (≈ 20 µg/mL) | 21.9 (≈ 9.99 µg/mL) | 21.9 (≈ 9.99 µg/mL) | 65.7 (≈ 30 µg/mL) | MIC [21]: 21.9 µM (≈ 9.99 µg/mL); MFC [22]: 16.4 µM (≈ 7.48 µg/mL); MIC [23]: 11 µM (≈ 5.02 µg/mL); MBC [24]: 43.8 µM (≈ 20 µg/mL); MBC [25]: 21.9 µM (≈ 9.99 µg/mL); MIC [26]: 11 µM (≈ 5.02 µg/mL); MFC [27]: 21.9 µM (≈ 9.99 µg/mL); MBC [28]: 43.8 µM (≈ 20 µg/mL); MFC [29]: 21.9 µM (≈ 9.99 µg/mL); MIC [30]: 11 µM (≈ 5.02 µg/mL); MIC [31]: 16.4 µM (≈ 7.48 µg/mL); MBC [32]: 43.8 µM (≈ 20 µg/mL)
2 | 16.4 (≈ 7.48 µg/mL) | 11 (≈ 5.02 µg/mL) | 21.9 (≈ 9.99 µg/mL) | 11 (≈ 5.02 µg/mL) | 11 (≈ 5.02 µg/mL) | 16.4 (≈ 7.48 µg/mL) | 21.9 (≈ 9.99 µg/mL) | 21.9 (≈ 9.99 µg/mL) | 16.4 (≈ 7.48 µg/mL) | 43.8 (≈ 20 µg/mL) | O=C1N/C(=N/c2nc(C34CC5CC(CC(C5)C3)C4)cs2)S/C1=C\c1cccc(Cl)c1 | 21.9 (≈ 9.99 µg/mL) | 21.9 (≈ 9.99 µg/mL) | 11 (≈ 5.02 µg/mL) | 21.9 (≈ 9.99 µg/mL) | 21.9 (≈ 9.99 µg/mL) | 43.8 (≈ 20 µg/mL) | 43.8 (≈ 20 µg/mL) | 11 (≈ 5.02 µg/mL) | 21.9 (≈ 9.99 µg/mL) | 65.7 (≈ 30 µg/mL) | MIC [21]: 21.9 µM (≈ 9.99 µg/mL); MFC [22]: 21.9 µM (≈ 9.99 µg/mL); MIC [23]: 11 µM (≈ 5.02 µg/mL); MBC [24]: 43.8 µM (≈ 20 µg/mL); MBC [25]: 21.9 µM (≈ 9.99 µg/mL); MIC [26]: 21.9 µM (≈ 9.99 µg/mL); MFC [27]: 21.9 µM (≈ 9.99 µg/mL); MBC [28]: 43.8 µM (≈ 20 µg/mL); MFC [29]: 21.9 µM (≈ 9.99 µg/mL); MIC [30]: 16.4 µM (≈ 7.48 µg/mL); MIC [31]: 5.5 µM (≈ 2.51 µg/mL); MBC [32]: 43.8 µM (≈ 20 µg/mL)
